Consider 29 compounds from ChEMBL document CHEMBL4219100, “Discovery of selective EGFR modulator to inhibit L858R/T790M double mutants bearing a N-9-Diphenyl-9H-purin-2-amine scaffold” (Bioorg Med Chem, 2018).

SMILES strings stand for the structures. pIC50: −log10 of the molar value.

Test [1] concerns the target Epidermal growth factor receptor (Homo sapiens, UniProt P00533). The test can be described thus: Inhibition of recombinant human GST-tagged EGFR cytoplasmic domain (668 to 1210 residues) expressed in baculovirus expression system using FAM-labelled peptide as substrate pretreated for 10 mins followed by substrate addition measured after 1 hr by mobility shift assay.
The species named for test [2] is Homo sapiens. Put plainly: Selectivity ratio of IC50 for human A549 cells expressing wild-type EGFR/K-Ras mutant to IC50 for human NCI-H1975 cells expressing EGFR L858R/T790M double mutant.
A further test has as its system HT-29. Put plainly: Cytotoxicity against human HT-29 cells after 72 hrs by MTT assay. Particulars: HT-29, 72 h. The test is classed as cell-based. Put shortly:
(§1)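 Cells grown in MEM with 10% FBS; about 4×10^3 cells per well seeded and held 24 h at 37°C in 5% CO₂. Compounds then added and culture continued 72 h. MTT added ([…]) for 4 h at 37°C. Formazan dissolved in DMSO and absorbance read at 492 nm against 630 nm reference. Each compound tested three times per line; IC50 is the mean of at least three determinations.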
(In general: Tetrazolium assays rely on reduction of a dye to a coloured formazan, in cell work by metabolically active cells.)

The test system of a further test is A549. The test can be described thus: Cytotoxicity against human A549 cells expressing wild-type EGFR/K-ras mutant after 72 hrs by MTT assay. The test is classed as cell-based. As to conditions: A549, 72 h. Put shortly:
as §1

The species entered for test [3] is Homo sapiens. Put plainly: Selectivity ratio of IC50 for recombinant human GST-tagged EGFR cytoplasmic domain (668 to 1210 residues) expressed in baculovirus expression system to IC50 for recombinant human GST-tagged EGFR L858R/T790M double mutant cytoplasmic domain (668 to 1210 residues) expressed in baculovirus expression system. Put shortly:
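Caliper mobility-shift kinase assay in 50 mM HEPES pH 7.5, 0.0015% Brij35, 2 mM DTT. Five-point DMSO dilution series, in duplicate. Enzyme (EGFR form as appropriate) was preincubated with compound for 10 min at room temperature. FAM-labeled peptide plus ATP was added, then 1 h at 28°C. Stopped with EDTA buffer. Percent inhibition came from substrate conversion; ratio taken as WT IC50 over L858R/T790M IC50.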

The next test concerns NCI-H1975. Put plainly: Cytotoxicity against human NCI-H1975 cells expressing EGFR L858R/T790M double mutant after 72 hrs by MTT assay. As to conditions: NCI-H1975, 72 h. The test is classed as functional, cell-based. Put shortly:
as §1

Test [4] has as its target Epidermal growth factor receptor (Homo sapiens, UniProt P00533, L858R/T790M). The test can be described thus: Inhibition of recombinant human GST-tagged EGFR L858R/T790M double mutant cytoplasmic domain (668 to 1210 residues) expressed in baculovirus expression system using FAM-labelled peptide as substrate pretreated for 10 mins followed by substrate addition measured after 1 hr by mobility shift assay. Particulars: for pIC50: read-out: IC50.

Test [5] addresses Epidermal growth factor receptor (Homo sapiens, UniProt P00533, T790M). Put plainly: Inhibition of recombinant human GST-tagged EGFR T790M mutant cytoplasmic domain (668 to 1210 residues) expressed in baculovirus expression system using FAM-labelled peptide as substrate pretreated for 10 mins followed by substrate addition measured after 1 hr by mobility shift assay.

Sequence of Epidermal growth factor receptor (Homo sapiens, UniProt P00533) (P00533 whole entry, the tested form may be a part): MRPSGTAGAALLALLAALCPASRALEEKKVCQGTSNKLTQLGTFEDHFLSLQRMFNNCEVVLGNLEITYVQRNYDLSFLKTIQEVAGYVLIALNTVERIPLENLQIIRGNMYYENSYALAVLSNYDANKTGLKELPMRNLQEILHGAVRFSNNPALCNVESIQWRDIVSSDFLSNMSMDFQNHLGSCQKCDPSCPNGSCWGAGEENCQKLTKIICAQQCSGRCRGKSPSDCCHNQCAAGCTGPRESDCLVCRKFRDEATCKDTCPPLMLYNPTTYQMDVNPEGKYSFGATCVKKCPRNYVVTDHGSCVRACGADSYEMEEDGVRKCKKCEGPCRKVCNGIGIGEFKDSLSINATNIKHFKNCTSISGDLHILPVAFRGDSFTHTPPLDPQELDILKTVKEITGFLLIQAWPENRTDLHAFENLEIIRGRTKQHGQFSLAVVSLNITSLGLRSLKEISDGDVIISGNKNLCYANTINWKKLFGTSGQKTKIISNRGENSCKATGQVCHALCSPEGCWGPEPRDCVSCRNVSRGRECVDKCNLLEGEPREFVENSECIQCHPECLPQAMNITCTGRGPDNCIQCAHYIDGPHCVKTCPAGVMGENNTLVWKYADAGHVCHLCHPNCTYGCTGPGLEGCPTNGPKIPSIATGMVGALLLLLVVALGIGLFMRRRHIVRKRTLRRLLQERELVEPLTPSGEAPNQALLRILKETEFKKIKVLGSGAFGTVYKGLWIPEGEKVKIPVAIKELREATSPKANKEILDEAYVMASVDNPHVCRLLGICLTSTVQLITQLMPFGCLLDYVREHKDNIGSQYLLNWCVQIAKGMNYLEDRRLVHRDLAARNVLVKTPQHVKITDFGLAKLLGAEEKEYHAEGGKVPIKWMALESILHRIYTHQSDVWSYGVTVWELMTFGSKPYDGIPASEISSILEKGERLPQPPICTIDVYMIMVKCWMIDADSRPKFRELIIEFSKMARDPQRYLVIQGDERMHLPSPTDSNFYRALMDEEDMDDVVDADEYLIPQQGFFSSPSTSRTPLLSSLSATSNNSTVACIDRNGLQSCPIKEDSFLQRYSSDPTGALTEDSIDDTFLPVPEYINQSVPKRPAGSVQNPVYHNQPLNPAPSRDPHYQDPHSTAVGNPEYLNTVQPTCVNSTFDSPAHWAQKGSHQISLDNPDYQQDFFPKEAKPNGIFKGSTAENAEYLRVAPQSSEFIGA
Sequence of Epidermal growth factor receptor (Homo sapiens, UniProt P00533, L858R/T790M) (P00533 25-1210 T790M/L858R limits assumed): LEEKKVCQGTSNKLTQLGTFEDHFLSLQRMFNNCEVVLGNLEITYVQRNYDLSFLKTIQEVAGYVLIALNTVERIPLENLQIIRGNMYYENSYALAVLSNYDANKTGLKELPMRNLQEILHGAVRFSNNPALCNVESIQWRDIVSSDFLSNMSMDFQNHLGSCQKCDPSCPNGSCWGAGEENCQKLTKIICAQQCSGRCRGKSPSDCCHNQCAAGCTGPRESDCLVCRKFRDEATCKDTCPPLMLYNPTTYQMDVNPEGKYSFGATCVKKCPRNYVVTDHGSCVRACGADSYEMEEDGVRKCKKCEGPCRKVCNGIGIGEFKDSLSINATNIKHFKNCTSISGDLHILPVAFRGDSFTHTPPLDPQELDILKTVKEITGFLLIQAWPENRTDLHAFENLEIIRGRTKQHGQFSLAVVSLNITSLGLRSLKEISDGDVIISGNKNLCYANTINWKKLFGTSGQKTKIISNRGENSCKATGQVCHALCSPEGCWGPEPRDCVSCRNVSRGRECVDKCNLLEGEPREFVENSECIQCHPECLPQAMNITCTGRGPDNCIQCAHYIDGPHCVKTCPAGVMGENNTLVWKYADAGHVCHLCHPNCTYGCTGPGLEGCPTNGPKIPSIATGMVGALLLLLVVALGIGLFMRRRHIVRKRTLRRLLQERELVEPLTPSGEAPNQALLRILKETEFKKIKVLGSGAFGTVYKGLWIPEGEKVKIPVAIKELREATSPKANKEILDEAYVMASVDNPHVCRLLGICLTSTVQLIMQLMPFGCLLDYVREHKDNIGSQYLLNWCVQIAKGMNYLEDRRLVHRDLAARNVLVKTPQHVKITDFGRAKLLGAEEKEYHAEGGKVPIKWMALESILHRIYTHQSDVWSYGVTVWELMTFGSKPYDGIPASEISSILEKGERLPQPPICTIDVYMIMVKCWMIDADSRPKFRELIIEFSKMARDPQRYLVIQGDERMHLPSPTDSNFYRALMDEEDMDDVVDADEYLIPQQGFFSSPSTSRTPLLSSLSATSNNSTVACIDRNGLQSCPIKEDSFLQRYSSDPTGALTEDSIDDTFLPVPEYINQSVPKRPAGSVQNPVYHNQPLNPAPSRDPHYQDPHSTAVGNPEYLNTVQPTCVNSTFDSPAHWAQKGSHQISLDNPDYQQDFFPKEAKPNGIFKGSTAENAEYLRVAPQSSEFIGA

What is called pIC50 is −log10 of the IC50, conventionally taken in molar units. Turning to `C=CC(=O)Nc1cc(Nc2ncc3ncn(-c4ccc(F)c(Br)c4)c3n2)c(OC)cc1N(C)CCN(C)C`, the pIC50 in test [1] was 8.00; in the test with HT-29, 5.44; in the test with A549, 5.52; with NCI-H1975 it was 7.46; in test [4], 8.64. In addition, the Ratio IC50 in the test filed under Homo sapiens [2] was found to be 86; in the test filed under Homo sapiens [3], 4.3.
`C=CC(=O)Nc1cc(Nc2ncc3[nH]c(=O)n(-c4ccc(C(C)C)cc4)c3n2)c(OC)cc1N1CCOCC1`: the Ratio IC50 in the test filed under Homo sapiens [2] is under 1. Further, the values for the pIC50 in the test with HT-29, in the test on A549 and in the test on NCI-H1975 were 5.81, 5.93 and 5.39, respectively.
Consider `C=CC(=O)Nc1cc(Nc2ncc3ncn(-c4ccc(C(C)C)cc4)c3n2)c(OC)cc1N(C)CCN(C)C`, for which the pIC50 in test [1] is 7.60; in the test with HT-29, 4.82; with A549 it was 4.84; in the test with NCI-H1975 it was 7.13; in test [4], 8.38. In addition, the Ratio IC50 turned out to be 196 in the test filed under Homo sapiens [2] and 6 in the test listed under Homo sapiens [3].
Consider `C=CC(=O)Nc1cc(Nc2ncc3ncn(-c4ccc(Cl)cc4)c3n2)c(OC)cc1N(C)CCN(C)C`, for which the negative-log IC50 (pIC50) was 7.81 in test [1]; 5.11 in the test with HT-29; 5.73 with A549; 8.19 in test [5]; 7.07 in the test with NCI-H1975; 8.41 in test [4]. Moreover, the Ratio IC50 came out at 30 in the test listed under Homo sapiens [2] and 7 in the test listed under Homo sapiens [3].
For `C=CC(=O)Nc1cc(Nc2ncc3[nH]c(=O)n(-c4ccc(C(C)C)cc4)c3n2)c(OC)cc1N1CCN(C)CC1`, the Ratio IC50 in the test listed under Homo sapiens [2] was 1. Moreover, the figures for the pIC50 in the test on HT-29, in the test on A549 and with NCI-H1975 were 4.84, 5.69 and 5.67, respectively.
The matching figures for `C=CC(=O)Nc1cc(Nc2ncc3ncn(-c4ccccc4Br)c3n2)c(OC)cc1N(C)CCN(C)C`: 1, 4.79, 5.68 and 5.74.
`C=CC(=O)Nc1cc(Nc2nccc(-c3cn(C)c4ccccc34)n2)c(OC)cc1N(C)CCN(C)C` [OSIMERTINIB]: the pIC50 in the test on HT-29 is 6.19; in the test on A549, 6.06; in the test with NCI-H1975, […].
`C=CC(=O)Nc1cc(Nc2ncc3ncn(-c4ccccc4Cl)c3n2)c(OC)cc1N(C)CCN(C)C`: in the test listed under Homo sapiens [2], the Ratio IC50 came to 7. Further, the negative logarithm of the IC50 (pIC50) in the test on HT-29 was 4.95; with A549, 4.90; in the test on NCI-H1975, 5.77.
With `C=CC(=O)Nc1cc(Nc2ncc3ncn(-c4ccc(Cl)cc4Cl)c3n2)c(OC)cc1N(C)CCN(C)C`, in the test filed under Homo sapiens [2], the Ratio IC50 turned out to be 7. Besides, the pIC50 in the test on HT-29 is 4.69; with A549, 4.95; in the test with NCI-H1975 it was 5.79.
For the compound `C=CC(=O)Nc1cc(Nc2ncc3ncn(-c4ccc(I)cc4)c3n2)c(OC)cc1N(C)CCN(C)C`, the pIC50 in test [1] was 7.77; in the test on HT-29, 5.02; in the test with A549 it was 5.06; in test [5], 8.33; in the test on NCI-H1975, 7.12; in test [4], 8.46. For the same compound, the Ratio IC50 in the test listed under Homo sapiens [2] worked out at 115; in the test filed under Homo sapiens [3] it was 4.9.
Take `C=CC(=O)Nc1cc(Nc2ncc3[nH]c(=O)n(-c4ccc(I)cc4)c3n2)c(OC)cc1N(C)CCN(C)C`: the Ratio IC50 in the test filed under Homo sapiens [2] stood at 15. For the same compound, the values for the pIC50 with HT-29, with A549 and with NCI-H1975 were 5.32, 5.91 and 6.08, respectively.
As for `C=CC(=O)Nc1cc(Nc2ncc3ncn(-c4ccc(I)cc4)c3n2)c(OC)cc1N1CCOCC1`, the Ratio IC50 in the test filed under Homo sapiens [2] is under 1. Further, the pIC50 with HT-29 was 4.45; in the test with A549 it was 5.82; in the test on NCI-H1975, 4.53.
As to `C=CC(=O)Nc1cc(Nc2ncc3ncn(-c4ccccc4)c3n2)c(OC)cc1N(C)CCN(C)C`, in the test listed under Homo sapiens [2], the Ratio IC50 was found to be 58. Besides, the results for the negative-log IC50 (pIC50) in the test on HT-29, with A549 and in the test on NCI-H1975 were 5.09, 6.24 and 6.96, respectively.
Turning to `C=CC(=O)Nc1cc(Nc2ncc3ncn(-c4ccc(Br)cc4)c3n2)c(OC)cc1N(C)CCN(C)C`, in the test filed under Homo sapiens [2], the Ratio IC50 is 8. In addition, the results for the pIC50 in the test with HT-29, with A549 and with NCI-H1975 were 5.84, 5.94 and 6.85, respectively.
For the compound `C=CC(=O)Nc1cc(Nc2ncc3ncn(-c4ccc(CC)cc4)c3n2)c(OC)cc1N(C)CCN(C)C`, the Ratio IC50 in the test filed under Homo sapiens [2] came to 16. Besides, the figures for the pIC50 in the test on HT-29, in the test on A549 and in the test on NCI-H1975 were 5.09, 5.71 and 6.89, respectively.
The matching figures for `C=CC(=O)Nc1cc(Nc2ncc3ncn(-c4ccccc4F)c3n2)c(OC)cc1N(C)CCN(C)C`: under 1, 5.01, 5.24 and 5.17.
For the compound `C=CC(=O)Nc1cc(Nc2ncc3ncn(-c4ccc(OC)cc4)c3n2)c(OC)cc1N(C)CCN(C)C`, the Ratio IC50 in the test listed under Homo sapiens [2] was determined as 42. The negative-log IC50 (pIC50) with HT-29 was 5.76; in the test on A549, 5.48; with NCI-H1975, 6.80.
For `C=CC(=O)Nc1cc(Nc2ncc3[nH]c(=O)n(-c4ccc(I)cc4)c3n2)c(OC)cc1N1CCN(C)CC1`, the Ratio IC50 in the test filed under Homo sapiens [2] is under 1. For the same compound, the negative-log IC50 (pIC50) is 4.41 in the test on HT-29, 6.31 in the test with A549 and 4.98 in the test on NCI-H1975.
On the same counts, the results for `C=CC(=O)Nc1cc(Nc2ncc3ncn(-c4ccc(F)c(Cl)c4)c3n2)c(OC)cc1N(C)CCN(C)C` are 35, 5.79, 5.28 and 7.00.
`C=CC(=O)Nc1cc(Nc2ncc3nc(Nc4ccccc4)n(C(C)C)c3n2)c(OC)cc1N(C)CCN(C)C`: the pIC50 in test [1] is 7.39; with HT-29, 5.33; with A549 it was 5.85; in the test with NCI-H1975, 7.34; in test [4] it was 8.29. Moreover, the Ratio IC50 in the test listed under Homo sapiens [2] amounted to 31; in the test listed under Homo sapiens [3], 8.
As to `C=CC(=O)Nc1cc(Nc2ncc3ncn(-c4ccc(C(C)C)cc4)c3n2)c(OC)cc1N1CCOCC1`, the Ratio IC50 in the test listed under Homo sapiens [2] is under 1. The pIC50 is 4.64 in the test with HT-29, 5.37 in the test with A549 and 5.29 in the test with NCI-H1975.
In the case of `C=CC(=O)Nc1cc(Nc2ncc3[nH]c(=O)n(-c4ccc(I)cc4)c3n2)c(OC)cc1N1CCOCC1`, in the test filed under Homo sapiens [2], the Ratio IC50 amounted to 4. Moreover, the negative logarithm of the IC50 (pIC50) in the test on HT-29 was 4.71; in the test with A549, 4.73; in the test on NCI-H1975 it was 5.37.
The matching figures for `C=CC(=O)Nc1cc(Nc2ncc3ncn(-c4ccc(C(C)C)cc4)c3n2)c(OC)cc1N1CCN(C)CC1`: 5, 5.11, 5.03 and 5.71.
Take `C=CC(=O)Nc1cc(Nc2ncc3ncn(-c4ccc(I)cc4)c3n2)c(OC)cc1N1CCN(C)CC1`: the Ratio IC50 in the test filed under Homo sapiens [2] was under 1. In addition, the pIC50 with HT-29 is 4.68; in the test on A549, 5.20; in the test on NCI-H1975, 5.14.
With `C=CC(=O)Nc1cc(Nc2ncc3nc(Nc4ccccc4)n(C)c3n2)c(OC)cc1N(C)CCN(C)C`, the negative logarithm of the IC50 (pIC50) in test [1] was 7.65; in the test with HT-29, 5.06; in the test on A549, 5.22; in test [5], 8.46; in the test with NCI-H1975, 7.42; in test [4], 8.57. Besides, the Ratio IC50 in the test listed under Homo sapiens [2] was 160; in the test listed under Homo sapiens [3] it was 8.3. Also, in test [4] (read-out: pIC50 (converted)), the IC50 was 2.69 nM.
Regarding `C=CC(=O)Nc1cc(Nc2ncc3ncn(-c4ccc(C)cc4)c3n2)c(OC)cc1N(C)CCN(C)C`, the Ratio IC50 in the test filed under Homo sapiens [2] was 3. Moreover, the figures for the negative-log IC50 (pIC50) in the test with HT-29, in the test with A549 and in the test with NCI-H1975 were 5.03, 6.44 and 6.85, respectively.
With `C=CC(=O)Nc1cc(Nc2ncc3nc(Nc4ccccc4)n(C4CCCC4)c3n2)c(OC)cc1N(C)CCN(C)C`, the Ratio IC50 in the test listed under Homo sapiens [2] came to 3. Also, the negative logarithm of the IC50 (pIC50) in the test with HT-29 is 4.94; in the test on A549 it was 6.11; in the test with NCI-H1975 it was 6.64.
On the same counts, the results for `C=CC(=O)Nc1cc(Nc2ncc3ncn(C4CCCC4)c3n2)c(OC)cc1N(C)CCN(C)C` are 9, 4.68, 5.54 and 6.48.
On to `C=CC(=O)Nc1cc(Nc2ncc3ncn(-c4ccc(F)cc4)c3n2)c(OC)cc1N(C)CCN(C)C`, for which the pIC50 is 7.74 in test [1]; 4.92 in the test on HT-29; 6.38 with A549; 8.24 in test [5]; 7.21 with NCI-H1975; 8.49 in test [4]. The Ratio IC50 in the test filed under Homo sapiens [2] worked out at 7; in the test listed under Homo sapiens [3] it was 5.6.
